Most compounds without a hit are left out; they make up all but 3.7% or so of the library.
KCNK9 inh – inhibitors of human KCNK9 two-pore domain potassium channel; Q9NPC2; HEK293 KCNK9, FluxOR thallium flux fluorescence; active compounds read low; B-score at 10 µM; hit rate 1.2% among 310,000;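 active = ratio B-score over 3 SD below the library mean, with starting fluorescence within 5 SD of its mean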;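 also: negative B-score means less thallium flux so channel inhibition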
Kir21 block – blocks the mouse Kir2.1 inward-rectifier potassium channel; hit rate 0.85% among 310,000; B-score at 10 µM; HEK293-Kir2.1, FluxOR thallium flux fluorescence; active compounds read low; P35561;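 active = fluorescence ratio B-score at or below minus 3 SD of library scores, with starting-brightness B-score within 2 SD, cut at about -4.2 in these data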;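 also: channel flux triggered by added potassium and thallium sulfate stimulus; B-score of peak minus minimum fluorescence over baseline after thallium stimulus; more negative B-score means stronger Kir2.1 block with less thallium influx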
Target sequence (P35561 whole entry, looked up): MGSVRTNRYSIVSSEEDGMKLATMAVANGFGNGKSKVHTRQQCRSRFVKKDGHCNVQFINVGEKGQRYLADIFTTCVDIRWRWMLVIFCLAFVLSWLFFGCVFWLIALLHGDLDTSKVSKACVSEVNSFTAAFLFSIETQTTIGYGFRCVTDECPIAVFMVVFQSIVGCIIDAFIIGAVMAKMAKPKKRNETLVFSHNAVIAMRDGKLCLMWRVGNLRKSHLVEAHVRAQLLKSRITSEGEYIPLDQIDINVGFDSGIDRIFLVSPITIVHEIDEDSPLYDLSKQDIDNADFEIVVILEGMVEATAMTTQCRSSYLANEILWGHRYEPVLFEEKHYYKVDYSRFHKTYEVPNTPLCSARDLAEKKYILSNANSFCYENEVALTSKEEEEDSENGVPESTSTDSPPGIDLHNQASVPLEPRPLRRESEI
KCNQ1 pot – human KCNQ1 channel potentiation or activation; CHO-K1 KCNQ1, thallium flux FluxOR fluorescence; active compounds read high; P51787; hit rate 0.35% among 310,000; AID 2648; B-score at 10 µM;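 active = fluorescence ratio B-score, a plate-corrected score, at least three library SD, with initial intensity B-score within 5 SD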
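System: CHO-K1 cells stably expressing KCNQ1 / Medium: assay buffer for compound exposure, DMSO matched across wells / Reagent: thallium- and potassium-containing depolarizing buffer / Compound: one concentration, matched DMSO / Incubation: 20 min compound pretreatment at room temperature / Measured by: kinetic FluxOR fluorescence, 10 s baseline plus 110 s post-stimulus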
KCNK3 block – human KCNK3 channel inhibition, primary screen | O14649 | CHO-KCNK3 thallium flux, FluxOR fluorescence; active compounds read low | B-score at 10 µM | hit rate 0.84% among 340,000;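 active = B-score under library mean minus 4 SD, starting fluorescence ratio at most library mean plus 5 SD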;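 also: more negative B-score means stronger inhibition of thallium flux through KCNK3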
hERG protect – compounds protecting human hERG from proarrhythmic drug block | Q12809 | CHO-hERG, FluxOR thallium flux, dofetilide IC70 present | activation (rescue from dofetilide block), less the hit threshold, % at 10 µM | hit rate 0.51% among 310,000 | AID 1511;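 active = activation above the mean of controls blocked by dofetilide plus 5 SD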;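 also: thallium influx through hERG after potassium depolarization seen as dye fluorescence rise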
KCNQ1 block – human KCNQ1 channel inhibition | CHO-K1 KCNQ1, FluxOR thallium flux fluorescence; active compounds read high | B-score at 10 µM | hit rate 1.3% among 310,000 | AID 2642;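 active = compounds whose thallium flux B-score, printed positive for inhibition, exceeds three library SD while starting fluorescence stays within three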;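 also: channel opened by potassium depolarization with thallium stimulus after 20 min compound exposure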
KCNK9 block conf – human KCNK9 inhibitor confirmation; shares compounds with KCNK9 inh; HEK293 KCNK9 cells, FluxOR thallium flux fluorescence; inhibition, % at 10 µM; hit rate 43% among 4,900; AID 492992;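 active = thallium signal inhibited by more than 5 SD of the compound-free buffer control wells, on both duplicate plates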
Kir21 sel – mouse Kir2.1 off-target activity of KCNK9 modulators; shares compounds with KCNK9 inh; Kir2.1 cells, FluxOR thallium flux fluorescence; inhibition, % at 10 µM; hit rate 4% among 4,900; AID 492993;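 active = thallium signal drop more than 5 SD beyond the mean of the no-compound control wells, seen in both duplicate plates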;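 also: signal is fluorescence rise after thallium addition divided by baseline fluorescence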
HEK293 Tl ctr – non-induced cell nonspecific activity of KCNK9 modulators; AID 492997; shares compounds with KCNK9 inh; inhibition, % at 10 µM; hit rate 40% among 4,900; non-induced KCNK9-HEK293, FluxOR thallium flux;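 active = thallium signal drop beyond 5 SD of the untreated control mean, on both duplicate plates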
Hits are given with their value.

How did Cc1cccc(/C=N/n2c(C3CCCCC3)n[nH]c2=S)c1 do in these assays?
KCNK9 inh: inactive; Kir21 block: inactive; KCNQ1 pot: inactive; KCNK3 block: inactive; hERG protect: inactive; KCNQ1 block: inactive

What do the screens show for `O=C1CC(N(CCc2ccccc2)C(=S)Nc2cc(Cl)ccc2Cl)C(=O)N1c1c(Cl)cccc1Cl` (stereo not drawn)?
KCNK9 inh: -9.6; Kir21 block: inactive; KCNQ1 pot: inactive; KCNK3 block: inactive; hERG protect: inactive; KCNQ1 block: inactive; KCNK9 block conf: 42%; Kir21 sel: inactive; HEK293 Tl ctr: inactive

Results for CC1CCCC(C)N1C(=O)COC(=O)Cc1ccc(Cl)cc1 (stereo not drawn) ?
KCNK9 inh: inactive; Kir21 block: inactive; KCNQ1 pot: inactive; KCNK3 block: inactive; hERG protect: inactive; KCNQ1 block: inactive

Results for COc1ccc(F)cc1C(=O)C1CCCN(C(=O)c2ocnc2C)C1 (stereo not drawn) ?
KCNK9 inh: inactive; Kir21 block: inactive; KCNQ1 pot: inactive; KCNK3 block: inactive; hERG protect: inactive; KCNQ1 block: inactive

Results for CN(C(=O)CSc1nc(N)cc(N)n1)C1CCS(=O)(=O)C1 (stereo not drawn) ?
KCNK9 inh: inactive; Kir21 block: inactive; KCNQ1 pot: inactive; KCNK3 block: inactive; hERG protect: inactive; KCNQ1 block: inactive

What do the screens show for `N#CCC(=O)N/N=C/c1cc(Br)ccc1OCc1cccc2ccccc12`?
KCNK9 inh: -10; Kir21 block: inactive; KCNQ1 pot: inactive; KCNK3 block: inactive; hERG protect: inactive; KCNQ1 block: inactive; KCNK9 block conf: 47%; Kir21 sel: inactive; HEK293 Tl ctr: 26%

Results for O=C(Sc1ccc(Cl)cc1)c1cccc(Cn2cc(C(F)(F)F)ccc2=O)c1 ?
KCNK9 inh: -13.6; Kir21 block: inactive; KCNQ1 pot: inactive; KCNK3 block: inactive; hERG protect: inactive; KCNQ1 block: inactive; KCNK9 block conf: 34.5%; Kir21 sel: inactive; HEK293 Tl ctr: 34.5%

Results for CCCCCCCCCCCCN1[C@@H](CC(=O)O)c2cc(C(F)(F)F)ccc2S1(=O)=O ?
KCNK9 inh: inactive; Kir21 block: inactive; KCNQ1 pot: inactive; KCNK3 block: inactive; hERG protect: inactive; KCNQ1 block: inactive; KCNK9 block conf: inactive; Kir21 sel: inactive; HEK293 Tl ctr: inactive

What do the screens show for `c1ccc(Cc2nnc(N3CCCCC3)c3ccccc23)cc1`?
KCNK9 inh: inactive; Kir21 block: inactive; KCNQ1 pot: inactive; KCNK3 block: inactive; hERG protect: inactive; KCNQ1 block: inactive; KCNK9 block conf: inactive; Kir21 sel: inactive; HEK293 Tl ctr: inactive

What do the screens show for `CC1(C)Cc2c(sc3c2c(=N)n(Cc2ccco2)c(=O)n3Cc2ccccc2)CO1`?
KCNK9 inh: inactive; Kir21 block: inactive; KCNQ1 pot: inactive; KCNK3 block: inactive; hERG protect: inactive; KCNQ1 block: inactive

How did COc1ccc(S(=O)(=O)NC(C)C(=O)NCCN2CCOCC2)cc1Cl (stereo not drawn) do in these assays?
KCNK9 inh: inactive; Kir21 block: inactive; KCNQ1 pot: inactive; KCNK3 block: inactive; hERG protect: inactive; KCNQ1 block: inactive

What do the screens show for `Clc1ccc(-c2cnnc(-c3ccccn3)n2)cc1`?
KCNK3 block: inactive

Results for COc1cc(-c2c(-c3ccc4c(c3)OCO4)noc2-c2ccsc2)ccc1F ?
KCNK9 inh: -11; Kir21 block: inactive; KCNQ1 pot: inactive; KCNK3 block: inactive; hERG protect: inactive; KCNQ1 block: inactive; KCNK9 block conf: 56%; Kir21 sel: inactive; HEK293 Tl ctr: 36%

What do the screens show for `C[C@H]1CN([C@@H](C)CO)C(=O)c2cccc(NC(=O)c3cnccn3)c2O[C@@H]1CN(C)S(=O)(=O)c1ccc(F)cc1`?
KCNK3 block: inactive
